Experiment: Toxicity liver stage against HepG2, at 10uM
Format: cell-based
Set-up: test concentration 10 uM, cell line HepG2-A16-CD81EGFP
Settings: human, HepG2-A16-CD81EGFP cells; read-out: INHIBITION
Method in brief: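 Uninfected HepG2-A16-CD81EGFP cells, 3 × 10^3 per well, 1536-well, plated on prespotted compound at 10 μM final, parasite-free screening media added to match infected plates; puromycin 10 μM positive, DMSO 0.5% negative; run in parallel with 48 h PbLuc assay at 37 °C, 5% CO2; viability by CellTiter-Glo luminescence, normalized to controls.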

| Compound | cytotoxicity at 10 µM [%] |
| --- | --- |
| CC(=O)N1CCOC[C@H](Oc2ccc(C(F)(F)F)cc2)C1 | 2.65 |
| Cc1cc2nc(CO[C@H]3CN(C4CCC4)C[C@H]3F)[nH]c2cc1C | 1.56 |
| COCCCNc1c(-c2ccc(C)cc2)c(=O)c1=O | 12.5 |
| CC(=O)c1cn(CC(=O)N[C@H](C(=O)O)C(C)C)c2ccccc12 | -7.06 |
| COCCc1nnc(NC(=O)Cc2ccccc2Cl)o1 | -6.95 |
| COCC(=O)N1CCC2(CC1)CCn1c(-c3cccc(OC)c3)cnc12 | -5.21 |
| Cn1cc(CN2CCC3(CC2)CC(=O)Nc2ccccc23)cn1 | 8.49 |
| Cc1cc2nc(SCC(=O)N3CCCCC3)n(C)c(=O)c2[nH]1 | 5.56 |
| C[C@H](NC(=O)Cc1csc(-c2cccc(Cl)c2)n1)C(=O)O | 1.25 |
| COc1ccc2c(ccn2CCN)c1 | -0.73 |
| O=C(NC1CC1)c1ccc2ccc(N3CCN(CC4CC4)CC3)n2c1 | 1.26 |
| Cc1nc(N2CCCC2)nc2c1CN(C(=O)N1CCOCC1)CC2 | 6.17 |
| Cn1cc(CN2CCCn3cnc(COCC4CC4)c3C2)cn1 | -6.66 |
| O=C(CSc1ccccn1)NCc1ccc2c(c1)CCC(=O)N2 | 20 |
| Cc1cccc2c1cnn2CCCNC(=O)c1ccnn1C | 13.4 |
| Cc1nn(C)c(C)c1-c1ccc(=O)n(C(C)C(=O)NC2CCCC2)n1 (stereo not given) | 5.97 |
| Cc1ccc(CC2COCCN(Cc3ccccc3)C2)nc1 (stereo not given) | 8.3 |
| COc1ccc(C2CNCCN2C(=O)c2cccc3cccnc23)cc1 (stereo not given) | -4.48 |
| CNc1ncc(C(=O)N2CCOC(C(=O)N3CCCCCC3)C2)cn1 (stereo not given) | -8.29 |
| COCCN(Cc1ccccn1)C(=O)CC1OCCc2sccc21 (stereo not given) | -54.8 |
| Cc1cnn(CC(C)NCC(=O)NC2CCOCC2)c1 (stereo not given) | 15.6 |
| NC(=O)N1CCC(NCc2cc(Br)ccc2Cl)CC1 | -6.43 |
| N#Cc1c(CN2CCCC2Cn2cccn2)cn2ccccc12 (stereo not given) | -4.67 |
| CC(C)OCCC(=O)NS(=O)(=O)N1CCOc2ccccc21 | -0.955 |
| CN(Cc1cc(Cl)cc2cccnc12)CC1CCN(CCO)CC1 | -5.2 |
| Cc1ncncc1C(=O)N1CCCN(Cc2ncc(Cl)n2C)CC1 | 6.45 |
| CNC(=O)NCC(=O)N(C)C(c1ccc(Cl)cc1)c1cccnc1 (stereo not given) | 9.61 |
| Cc1ccccc1C(C#N)NC(=O)c1cccc2c1OCCO2 (stereo not given) | -3.38 |

| Compound | cytotoxicity at 10 µM [%] |
| --- | --- |
| CC(C)N1CCC(O)(CNC(=O)CC2OCCc3ccccc32)CC1 (stereo not given) | 5.02 |
| COCCCC(=O)Nc1cccnc1N1CCCCC1 | -6.34 |
| CS(=O)(=O)c1ccccc1NC(=O)N[C@@H]1c2ccccc2C[C@@H]1O | -42.2 |
| O=C(NCc1nc(C2CC2)no1)N1CCOC(c2ccccc2F)C1 (stereo not given) | -53.7 |
| CC(Oc1cc(Cl)cc(Cl)c1)C(=O)NCCS(N)(=O)=O (stereo not given) | -11.7 |
| CCN(CC)Cc1ccccc1NCc1c(C)noc1C | -2.04 |
| Cc1n[nH]c(C2CN(C(=O)c3csnn3)CCO2)n1 (stereo not given) | 2.74 |
| CN(Cc1nnc(C2CC2)n1C)C1CCN(CCc2ccccc2)C1 (stereo not given) | 2.03 |
| CCC(C#N)NC(=O)COC1CCCCC1 (stereo not given) | 5.48 |
| CCOc1ccccc1C(CC(=O)N(C)c1ccccc1)NC(C)=O (stereo not given) | -8.28 |
| CC(NCC1CCN(CCO)CC1)c1ccc(F)c(Cl)c1 (stereo not given) | -9.04 |
| Cn1cc(CNC2CCS(=O)(=O)C2)c(-c2cc3ccccc3o2)n1 (stereo not given) | -39.1 |
| COCCn1ccc(NC(=O)CNC(=O)CC(C)(C)C)n1 | 17.3 |
| c1ccc(-c2cnc(CNC3CCc4ncnn4C3)o2)cc1 (stereo not given) | -3.78 |
| O=S(=O)(NC1CCCCC12OCCO2)c1ccc2c(c1)OCCO2 (stereo not given) | -0.839 |
| COCCCN(Cc1ccc(F)cc1Cl)C1CCS(=O)(=O)C1 (stereo not given) | 13.7 |
| CC(CCN1CCOCC1)NC(=O)c1cccc(C(F)(F)F)c1F (stereo not given) | -44.8 |
| Cn1c(CC2CCS(=O)(=O)C2)nnc1SCCOc1ccccc1F (stereo not given) | -6.82 |
| CCS(=O)(=O)NC(C(=O)NC)c1ccc(F)c(F)c1 (stereo not given) | -9.06 |
| N#Cc1cc(NC(=O)c2ccsc2)ccc1N1CCC(O)CC1 | 4.77 |
| c1cnnc(N2CCCC2CNCc2nc3ccccc3o2)c1 (stereo not given) | -10.9 |
| Cc1cnc(C(=O)N2CCCN(Cc3csc(C)n3)CC2)cn1 | -16 |
| O=C(NC1CC2(CCN(CCO)CC2)Oc2ccccc21)c1csnn1 (stereo not given) | -101 |
| CC(C)Nc1nc2c(s1)C(=O)CN(C)C2 | -9.77 |
| CC(C)CC(=O)N1CC(=O)c2sc(NCCc3ccccc3)nc2C1 | -0.501 |
| CCCc1ccc(CN2CCC3(CCC(=O)N(CCCOC)C3)CC2)o1 | -1.53 |
| COc1ccc(CCCN2C(=O)O[C@@H]3CN(C4CCOCC4)C[C@@H]32)cc1 | -1.47 |

Reference: ChEMBL document CHEMBL4513216, “Probing the Open Global Health Chemical Diversity Library for Multistage-Active Starting Points for Next-Generation Antimalarials” (ACS Infect Dis, 2020)
